The list is not random: actives were taken first. Their share in the collection is about 3.9%.
tim23-1 inh: growth inhibitors of tim23-1 mutant yeast | 330,000 compounds, 1.3% hits | S. cerevisiae tim23-1 growth, BacTiter-Glo luminescence, 24 h | inhibition, % at 20 µM | AID 463212;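 active = growth inhibition of the mutant yeast at or above 50%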;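 also: temperature-sensitive mutant grown at 25 °C; plate controls were DMSO-treated mutant yeast for no effect and medium wells lacking yeast for full effect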
TIM10 inh: growth inhibitors of TIM10 yeast strain; 330,000 compounds, 1.4% hits; inhibition, % at 10 µM; S. cerevisiae TIM10 strain growth, BacTiter-Glo luminescence, 24 h;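 active = inhibition of 40% or more at the single tested concentration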;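 also: wild-type TIM10 isogenic control strain grown at permissive 25 °C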
tim10-1 inh: tim10-1 yeast growth inhibition. 330,000 compounds, 2.2% hits. inhibition, % at 20 µM. S. cerevisiae tim10-1 ts strain growth, BacTiter-Glo, 24 h. AID 463190;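 active = inhibition of at least 40%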;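 also: mutant grown at 25 °C; 0% = DMSO wells with yeast and 100% = wells holding no yeast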
UPR XBP1 act: adaptive UPR (XBP1) activation | activation, % at 20 µM | 330,000 compounds, 0.33% hits | CHO-XBP1 luciferase reporter, IRE1-XBP1 UPR activation, luminescence; percent of tunicamycin response, DMSO as zero;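 active = versus positive control, 20 µM dose yields 30% or more activation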;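 also: 100% = tunicamycin at 10 µg/mL and 0% = DMSO only wells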
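incubation = overnight seeding at 37 °C, 6 h compound treatment at 37 °C | assay system = CHO-XBP1 cells stably carrying IRE1-XBP1-driven luciferase reporter | input = 1000 cells per well | detection = luciferase luminescence | dosing = single point, 20 µM final compound, 1% DMSO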
CHOP UPR activ: apoptotic UPR (CHOP) activation; CHO-CHOP luciferase reporter, luminescence; percent of tunicamycin response over DMSO baseline; activation, % at 10 µM; 330,000 compounds, 0.34% hits;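 active = at 10 µM dose, activation of 40% or more, normalized to positive control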;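 also: 100% = tunicamycin at 10 µg/mL and 0% = DMSO alone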
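Test system: CHO-CHOP cells, stable luciferase reporter of PERK-eIF2a-CHOP signalling | Quantity: 500 CHO-CHOP cells per well | Buffer or medium: F12 plus 10% serum | Compound dosing: 10 µM single point, 0.5% DMSO | Schedule: 6 h compound treatment, 37 °C | Signal: Luciferase luminescence | Control set: Tunicamycin high control, DMSO low control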
tim10-1 confirm: tim10-1 yeast growth inhibition, confirmed; shares compounds with tim10-1 inh; 7,400 compounds, 56% hits; inhibition, % at 20 µM; AID 463213; S. cerevisiae tim10-1 ts strain growth, BacTiter-Glo, 24 h;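 active = inhibition of yeast growth at or above a set limit in either of two repeat tests at 20 µM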;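 also: tim10-1 mutant grown at permissive 25 °C to find synthetic lethal compounds; 0% = DMSO yeast wells and 100% = medium wells without yeast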
TIM10 conf: confirmation of TIM10 yeast growth inhibitors. shares compounds with TIM10 inh. S. cerevisiae tim10 strain growth, BacTiter-Glo luminescence, 24 h. inhibition, % at 10 µM. 4,600 compounds, 63% hits. AID 463215;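 active = inhibition of yeast growth at or above a set limit in either of two replicates at 10 µM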;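 also: this counterscreen used the strain with wild-type TIM10; 0% = yeast with DMSO and 100% = medium wells lacking yeast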
tim23-1 conf: confirmation of tim23-1 mutant yeast growth inhibitors; shares compounds with tim23-1 inh; S. cerevisiae tim23-1 growth, BacTiter-Glo luminescence, 24 h; inhibition, % at 20 µM; 4,400 compounds, 83% hits;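 active = inhibition above about 39% in either of two replicate wells at 20 µM, limit read from the data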;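 also: temperature-sensitive tim23-1 mutant grown at 25 °C; 0% = DMSO wells with yeast and 100% = medium wells without yeast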
Active calls of the source: *; · = not tested or not shown.

SMILES	tim23-1 inh	TIM10 inh	tim10-1 inh	UPR XBP1 act	CHOP UPR activ	tim10-1 confirm	TIM10 conf	tim23-1 conf
Cn1c2ccccc2c(=O)c2c(=O)n(-c3ccc(F)cc3)c(-c3cccs3)nc21	4.4	-36.2	-19.0	10.5	-0.6	·	·	·
O=C(N/C(=C\c1ccc(Br)cc1)C(=O)N1CCCC1)c1cccs1	23.9	30.4	32.5	-0.5	-0.6	·	·	·
COc1cc(NC(=O)NCC2CCN(Cc3ccccc3C)CC2)cc(OC)c1OC	-5.7	8.4	6.5	0.1	1.7	·	·	·
CC(=O)C1=NN(c2ccccc2)C(c2ccc3c(c2)OCO3)N1c1ccc(N2CCOCC2)cc1 (stereo not drawn)	16.9	19.6	10.5	-1.1	1.5	·	·	·
COc1ccc(NC(=O)CCC(=O)c2cc(C)sc2C)cc1	2.1	-10.1	-28.0	0.1	0.2	·	·	·
CC(=O)C1=C(C)Nc2ncnn2C1c1ccccc1 (stereo not drawn)	0.0	-26.3	-12.1	-7.0	0.8	·	·	·
O=S(=O)(Nc1ccc(F)cc1Cl)c1ccc(-c2cnc(C3CC3)o2)cc1	54.6*	17.9	53.2*	-0.7	-1.9	16.6	·	48.9*
O=C(Nc1ncc2c(n1)-c1ccccc1OC2)c1cccc([N+](=O)[O-])c1	1.5	20.0	23.1	0.4	-0.6	·	·	·
COc1ccccc1NC(=O)Nc1ccc(-n2ccc(C(F)(F)F)n2)cc1	64.3*	30.0	53.8*	0.7	5.2	50.0*	·	60.2*
O=C(CCCN1C(=O)/C(=C\c2ccco2)SC1=S)Nc1ccc2ccccc2c1	78.5*	39.0	44.4*	-1.8	-4.3	39.2*	·	70.2*
Clc1ccc(CSc2nncn2-c2ccc3c(c2)OCCO3)cc1	52.3*	22.4	40.6*	1.3	0.1	33.0*	·	47.4*
CC(=O)Nc1cccc(OCC(=O)Nc2sccc2C(N)=O)c1	-19.6	-5.0	2.6	-3.0	1.6	·	·	·
O=S(=O)(c1ccccc1)c1ncc(C(F)(F)F)cc1O	21.4	11.3	12.5	-0.3	0.3	·	·	·
O=C(Cc1ccsc1)NCC(=O)Nc1ccccc1Br	-5.3	-12.0	-10.1	-0.4	3.7	·	·	·
Cc1nc(SCC(=O)Nc2ccc(CN3CCCC3)cc2)c2c(C)c(C)sc2n1	53.4*	50.7*	50.9*	9.1	1.2	61.5*	37.9*	56.6*
O=C(O)CC(CN1C(=O)c2ccccc2C1=O)c1ccccc1 (stereo not drawn)	-10.3	39.0	-9.8	2.7	1.6	·	·	·
COc1ccc(O)c(-c2cc(-c3cccs3)[nH]n2)c1	64.0*	36.8	42.8*	0.0	4.5	16.1	·	69.2*
CCN(CC)C(=O)C1CCCN(C(=O)c2oc3ccc(C)cc3c2C)C1 (stereo not drawn)	34.3	10.2	35.4	0.1	2.6	·	·	·
CCc1noc(C)c1C(=O)Nc1nc(-c2ccc(OC)cc2OC)cs1	4.7	7.2	7.3	-4.0	-1.0	·	·	·
COc1ccc(C(=O)ON=C2CCN(c3ccc([N+](=O)[O-])cc3)CC2)cc1	53.5*	64.4*	57.8*	-0.1	2.1	48.4*	65.1*	71.4*
CCCn1nc(NC(=O)c2cccs2)c2cc3ccccc3nc21	52.1*	23.9	49.1*	3.1	-0.8	37.0*	·	51.2*
CC12CCC(C(=O)NCc3ccc4c(c3)OCO4)(CC1=O)C2(C)C (stereo not drawn)	12.8	12.4	25.9	-3.6	-1.8	·	·	·
O=c1[nH]c(Sc2ccc([N+](=O)[O-])cc2[N+](=O)[O-])nc2ccccc12	68.4*	29.1	44.7*	2.1	19.1	37.8*	·	52.5*
O=[N+]([O-])c1c(Nc2ccccn2)cc(Cl)c2nonc12	94.3*	95.3*	94.3*	-10.9	-10.5	94.1*	99.5*	96.3*
O=C(/C=C/c1cccc([N+](=O)[O-])c1)Nc1cccc(NC(=O)c2cccs2)c1	4.0	-10.6	5.2	-2.3	0.0	·	·	·
SMILES	tim23-1 inh	TIM10 inh	tim10-1 inh	UPR XBP1 act	CHOP UPR activ	tim10-1 confirm	TIM10 conf	tim23-1 conf
CCC(C)NC(=O)C1CCC(CNS(=O)(=O)c2cccc3nsnc23)CC1 (stereo not drawn)	8.1	1.9	7.5	-3.4	0.1	·	·	·
CCCNC(=O)C(Cc1ccc(Cl)cc1)NC(=O)c1ccc(-c2ccccc2)cc1 (stereo not drawn)	7.7	1.4	8.8	6.5	6.0	·	·	·
C=CC[C@]12C=C(OC)C(=O)C(OC)=C1O[C@@H](c1ccc3c(c1)OCO3)[C@H]2C	24.2	8.5	15.3	-1.8	-2.3	·	·	·
CC(C)c1cc(C(=O)NNC(=S)NCc2ccco2)c(O)c(C(C)C)c1	54.3*	57.0*	55.3*	-1.2	0.1	56.9*	6.6	65.8*
COc1ccccc1N1CCN(C(=O)c2ccc3c(Cl)c4c(nc3c2)CCCC4)CC1	55.6*	30.7	53.4*	-3.3	3.2	36.0*	·	57.2*
Oc1c(Cl)cc(Cl)cc1C=Nc1ccc2c(c1)OCCO2	77.2*	46.7*	46.5*	-0.7	-1.5	29.4	31.9*	80.7*
CCOc1ccccc1NC(=O)c1nc(S(=O)(=O)Cc2cccc(C)c2)ncc1Cl	81.0*	40.9*	44.5*	-9.8	-10.5	44.0*	70.5*	83.3*
S=c1[nH]ncn1/N=C/c1cccc(Oc2ccccc2)c1	55.9*	52.3*	61.2*	-1.4	-0.1	45.5*	-0.3	56.1*
COc1cc(OC)cc(-c2c(C#Cc3ccsc3)c3cc(-c4ccc5c(c4)OCO5)ccc3n2C)c1	1.3	4.0	-6.6	-2.9	-0.3	·	·	·
CN(C(=O)CN1C(=O)c2ccccc2S1(=O)=O)C1CCCCC1	16.6	-2.2	8.1	-4.1	-1.7	·	·	·
CCCC(=O)Nc1cc2c3c(c1)C(C)C(=O)N3CCC2 (stereo not drawn)	-7.1	1.2	-3.7	-1.6	-1.9	·	·	·
NC(=O)c1c(NC(=O)C(=O)N2CCOCC2)sc2c1CCC2	0.4	2.8	-6.9	-6.7	3.0	·	·	·
CCc1cc2c(=O)nc3n(c2s1)Cc1ccccc1/C3=C(/O)c1ccccc1Cl	65.8*	34.7	59.5*	4.6	13.8	41.9*	·	40.2*
O=C(CN1CCN(C(=O)C2CCCO2)CC1)Nc1ccc(F)cc1 (stereo not drawn)	-1.9	-2.5	2.2	-5.4	-1.3	·	·	·
CC(=O)Oc1ccc(-n2c(=O)c3ccccc3c3ccccc3c2=O)cc1	30.9	0.9	10.7	-2.4	-0.8	·	·	·
